Measured values as given in ChEMBL document CHEMBL5058577, “EUbOPEN Chemogenomics Library 2 (Multiplex)” (2022).

Test system: U2OS
Experiment: Multiplex assay against U2OS
Format: toxicity, cell-based
Conditions: human
Outline: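 Compound was added to live cells that had been stained at seeding with Hoechst33342, BioTracker Green Microtubule Cytoskeleton Dye, MitoTracker Red and Annexin V Alexa Fluor 680, and imaging followed on a CQ1 microscope at 37°C and 5% CO2. CellPathfinder machine-learning gating divided cells into Hoechst high-intensity objects or normal cells, normal cells into healthy, pyknosed or fragmented nuclei, and pyknosed cells into mitotic or apoptotic. Tubulin, mitochondrial-mass and membrane-permeability phenotypes are per cents of healthy-nucleus cells.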

[1] = 12 h, 1 µM, compound concentration 1 uM, replicate 1
[2] = 12 h, 1 µM, compound concentration 1 uM, replicate 2
[3] = 12 h, 10 µM, compound concentration 10 uM, replicate 1
[4] = 12 h, 10 µM, compound concentration 10 uM, replicate 2
[5] = 24 h, 1 µM, compound concentration 1 uM, replicate 1
[6] = 24 h, 1 µM, compound concentration 1 uM, replicate 2
[7] = 24 h, 10 µM, compound concentration 10 uM, replicate 1
[8] = 24 h, 10 µM, compound concentration 10 uM, replicate 2
[9] = 48 h, 1 µM, compound concentration 1 uM, replicate 1
[10] = 48 h, 1 µM, compound concentration 1 uM, replicate 2
[11] = 48 h, 10 µM, compound concentration 10 uM, replicate 1
[12] = 48 h, 10 µM, compound concentration 10 uM, replicate 2

SMILES: COc1ccc2c(c1)C(C(=O)N(Cc1ccc(N(C)C)cc1)c1ccc(C(C)C)cc1)CCC2.Cl (configuration not stated)
- Population Apoptotic (%) [1]: 70%
- Population Fragmented Nuclei (%) [1]: 36%
- Population Healthy Nuclei (%) [1]: 54%
- Population Hoechst High Intensity Objects (%) [1]: 4%
- Population Membrane Permeable-Phenotype (%) [1]: 8%
- Population Mitochondria Different-Phenotype (%) [1]: 5%
- Population Mitotic Cells (%) [1]: 29%
- Population Normal (%) [1]: 95%
- Population Pyknosed Nuclei (%) [1]: 9%
- Population Tubulin-Different-Phenotype (%) [1]: 4%
- Total Cell Count [1]: 264
- Population Fragmented Nuclei (%) [2]: 17%
- Population Healthy Nuclei (%) [2]: 73%
- Population Hoechst High Intensity Objects (%) [2]: 3%
- Population Membrane Permeable-Phenotype (%) [2]: 9%
- Population Mitochondria Different-Phenotype (%) [2]: 3%
- Population Mitotic Cells (%) [2]: 30%
- Population Normal (%) [2]: 96%
- Population Pyknosed Nuclei (%) [2]: 8%
- Population Tubulin-Different-Phenotype (%) [2]: 2%
- Total Cell Count [2]: 122
- Population Apoptotic (%) [3]: 38%
- Population Fragmented Nuclei (%) [3]: 27%
- Population Healthy Nuclei (%) [3]: 50%
- Population Hoechst High Intensity Objects (%) [3]: 4%
- Population Membrane Permeable-Phenotype (%) [3]: 73%
- Population Mitochondria Different-Phenotype (%) [3]: 55%
- Population Mitotic Cells (%) [3]: 61%
- Population Normal (%) [3]: 95%
- Population Pyknosed Nuclei (%) [3]: 22%
- Population Tubulin-Different-Phenotype (%) [3]: 80%
- Total Cell Count [3]: 224
- Population Apoptotic (%) [4]: 60%
- Population Fragmented Nuclei (%) [4]: 16%
- Population Healthy Nuclei (%) [4]: 60%
- Population Membrane Permeable-Phenotype (%) [4]: 43%
- Population Mitochondria Different-Phenotype (%) [4]: 73%
- Population Mitotic Cells (%) [4]: 40%
- Population Pyknosed Nuclei (%) [4]: 23%
- Population Tubulin-Different-Phenotype (%) [4]: 58%
- Total Cell Count [4]: 113
- Population Apoptotic (%) [5]: 75%
- Population Fragmented Nuclei (%) [5]: 27%
- Population Healthy Nuclei (%) [5]: 61%
- Population Hoechst High Intensity Objects (%) [5]: 4%
- Population Membrane Permeable-Phenotype (%) [5]: 5%
- Population Mitochondria Different-Phenotype (%) [5]: 4%
- Population Mitotic Cells (%) [5]: 24%
- Population Normal (%) [5]: 95%
- Population Pyknosed Nuclei (%) [5]: 11%
- Population Tubulin-Different-Phenotype (%) [5]: 4%
- Total Cell Count [5]: 273
- Population Apoptotic (%) [6]: 100%
- Population Fragmented Nuclei (%) [6]: 18%
- Population Healthy Nuclei (%) [6]: 73%
- Population Hoechst High Intensity Objects (%) [6]: 2%
- Population Mitochondria Different-Phenotype (%) [6]: 1%
- Population Mitotic Cells (%) [6]: 0%
- Population Normal (%) [6]: 97%
- Population Pyknosed Nuclei (%) [6]: 7%
- Population Tubulin-Different-Phenotype (%) [6]: 2%
- Total Cell Count [6]: 146
- Population Apoptotic (%) [7]: 71%
- Population Fragmented Nuclei (%) [7]: 25%
- Population Healthy Nuclei (%) [7]: 50%
- Population Hoechst High Intensity Objects (%) [7]: 2%
- Population Membrane Permeable-Phenotype (%) [7]: 54%
- Population Mitochondria Different-Phenotype (%) [7]: 42%
- Population Mitotic Cells (%) [7]: 28%
- Population Normal (%) [7]: 97%
- Population Pyknosed Nuclei (%) [7]: 24%
- Population Tubulin-Different-Phenotype (%) [7]: 49%
- Total Cell Count [7]: 224
- Population Apoptotic (%) [8]: 86%
- Population Fragmented Nuclei (%) [8]: 20%
- Population Healthy Nuclei (%) [8]: 57%
- Population Hoechst High Intensity Objects (%) [8]: 9%
- Population Membrane Permeable-Phenotype (%) [8]: 45%
- Population Mitochondria Different-Phenotype (%) [8]: 53%
- Population Mitotic Cells (%) [8]: 13%
- Population Normal (%) [8]: 90%
- Population Pyknosed Nuclei (%) [8]: 22%
- Population Tubulin-Different-Phenotype (%) [8]: 48%
- Total Cell Count [8]: 115
- Population Apoptotic (%) [9]: 80%
- Population Fragmented Nuclei (%) [9]: 21%
- Population Healthy Nuclei (%) [9]: 65%
- Population Hoechst High Intensity Objects (%) [9]: 2%
- Population Membrane Permeable-Phenotype (%) [9]: 10%
- Population Mitochondria Different-Phenotype (%) [9]: 5%
- Population Mitotic Cells (%) [9]: 20%
- Population Normal (%) [9]: 97%
- Population Pyknosed Nuclei (%) [9]: 13%
- Population Tubulin-Different-Phenotype (%) [9]: 3%
- Total Cell Count [9]: 369
- Population Apoptotic (%) [10]: 93%
- Population Fragmented Nuclei (%) [10]: 17%
- Population Healthy Nuclei (%) [10]: 73%
- Population Hoechst High Intensity Objects (%) [10]: 3%
- Population Membrane Permeable-Phenotype (%) [10]: 6%
- Population Mitochondria Different-Phenotype (%) [10]: 4%
- Population Mitotic Cells (%) [10]: 6%
- Population Normal (%) [10]: 96%
- Population Pyknosed Nuclei (%) [10]: 8%
- Population Tubulin-Different-Phenotype (%) [10]: 2%
- Total Cell Count [10]: 203
- Population Apoptotic (%) [11]: 73%
- Population Fragmented Nuclei (%) [11]: 21%
- Population Healthy Nuclei (%) [11]: 47%
- Population Hoechst High Intensity Objects (%) [11]: 3%
- Population Membrane Permeable-Phenotype (%) [11]: 43%
- Population Mitochondria Different-Phenotype (%) [11]: 26%
- Population Mitotic Cells (%) [11]: 26%
- Population Normal (%) [11]: 96%
- Population Pyknosed Nuclei (%) [11]: 30%
- Population Tubulin-Different-Phenotype (%) [11]: 31%
- Total Cell Count [11]: 265
- Population Apoptotic (%) [12]: 92%
- Population Fragmented Nuclei (%) [12]: 26%
- Population Healthy Nuclei (%) [12]: 49%
- Population Hoechst High Intensity Objects (%) [12]: 8%
- Population Mitochondria Different-Phenotype (%) [12]: 36%
- Population Mitotic Cells (%) [12]: 7%
- Population Normal (%) [12]: 91%
- Population Pyknosed Nuclei (%) [12]: 24%
- Population Tubulin-Different-Phenotype (%) [12]: 42%
- Total Cell Count [12]: 126
